{"source": "paper PMC11349029", "about": "(Science translational medicine, 2016)", "key": {"AR55Q (polyQ-AR) [1]": {"system": "AR55Q (polyQ-AR)", "assay": "Western blotting of upper AR isoform in HEK293T cells", "assay_type": "cell-based, human", "conditions": "for accumulation of the upper AR isoform (p21Cip1 experiments) / effect on upper AR isoform upon overexpression of wtCDK2: HEK293T AR55Q; for accumulation of the upper AR isoform (p21Cip1 experiments): 5 or 100 nM OA, 10 μM forskolin, 100 nM PACAP, 24 hours; for effect on upper AR isoform upon overexpression of wtCDK2: 10 μM forskolin or 100 nM PACAP; for mobility of S96A and S96D phosphomutants: HEK293T, AR55Q-S96A, AR55Q-S96D, 100 nM PACAP (5 hours), SDS-PAGE, n = 4"}, "AR": {"system": "AR", "conditions": "cited from earlier work"}, "AR55Q (polyQ-AR) [2]": {"system": "AR55Q (polyQ-AR)", "assay": "PolyQ-AR accumulation and turnover in HEK293T cells", "assay_type": "cell-based, human", "how_it_was_run": "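AR55Q was expressed in HEK293T cells (DMEM, 10% heat-inactivated FBS, 2 mM L-glutamine, 37°C, 5% CO2) by polyethylenimine transfection the day after plating. For turnover, cells got cycloheximide 10 μg/ml plus 10 μM forskolin; separately, empty vector or wtPKA plus 10 μM MG132 for 5 h. AR was immunoblotted after 7% SDS-PAGE against a β-tubulin loading control.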"}, "CDK2/p21^Cip1": {"system": "CDK2/p21^Cip1", "assay": "Binding of CDK2 to p21Cip1 in SBMA cells", "assay_type": "cell-based", "conditions": "fig. S13E"}, "p21^Cip1": {"system": "p21^Cip1", "assay": "p21Cip1 expression in cells", "assay_type": "cell-based", "conditions": "fig. S13, A to D"}, "polyQ-AR [3]": {"system": "polyQ-AR", "assay": "PolyQ-AR aggregation in HEK293T cells", "assay_type": "cell-based, human", "conditions": "high–molecular weight species in stacking gel, SDS-PAGE; fig. S18"}, "[4]": {"system": "AR55Q phosphorylated at Ser^96", "assay": "Western blotting of Ser96-phosphorylated AR in HEK293T cells", "assay_type": "cell-based, human", "conditions": "10 μM forskolin or 100 nM PACAP, 5 hours, n = 5 to 10", "how_it_was_run": "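HEK293T cells expressing AR55Q or AR55Q-S96A were treated with 10 μM forskolin or 100 nM PACAP for 5 hours. Lysates were run on 7% SDS-PAGE and blotted to nitrocellulose. Blots were probed with antibodies to Ser96-phosphorylated and total AR and detected by chemiluminescence or infrared imaging. n = 9 to 10 and 5 independent experiments.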"}, "SBMA MN-1 cells [5]": {"system": "SBMA MN-1 cells", "assay": "Caspase 3 assay in MN-1 cells", "assay_type": "cell-based, mouse", "conditions": "SBMA MN-1 cells (AR65Q), 48 hours"}, "AR100Q (polyQ-AR) [6]": {"system": "AR100Q (polyQ-AR)", "assay": "Western blotting of upper AR isoform in MN-1 cells", "assay_type": "cell-based, mouse motor neuron–derived MN-1 cells", "conditions": "10 μM forskolin (5 hours); n = 3"}, "polyQ-AR [7]": {"system": "polyQ-AR", "assay": "Atomic force microscopy of polyQ-AR oligomers", "assay_type": "cell-based", "conditions": "Sf9 insect cells; 10 nM DHT and 10 μM forskolin, 24 hours; n = 15 to 25"}, "AR100Q (polyQ-AR) [8]": {"system": "AR100Q (polyQ-AR)", "assay": "Western blotting of upper AR isoform in primary cortical neurons", "assay_type": "cell-based, rat primary cortical neurons", "conditions": "10 μM forskolin (5 hours); n = 4", "how_it_was_run": "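Cortical neurons came from embryonic day 18 Sprague-Dawley rats, dissociated with papain/DNase/cysteine and plated at 40,000 cells/cm² on poly-L-lysine in Neurobasal/B-27/GlutaMAX. At 6–7 DIV they were transduced with lentivirus (MOI 10) expressing AR24Q or AR100Q plus EGFP. Neurons were treated with 10 μM forskolin for 5 h, and AR upper and lower isoforms were immunoblotted with loading controls; n = 4.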"}, "AR112Q (polyQ-AR)": {"system": "AR112Q (polyQ-AR)", "assay": "PolyQ-AR aggregation in PC12 cells", "assay_type": "cell-based, rat PC12 cells", "conditions": "doxycycline 10 μg/ml, 10 nM DHT, 10 μM forskolin, 24 hours, n = 3"}, "healthy male subjects": {"system": "healthy male subjects", "conditions": "cited from earlier work"}, "[9]": {"system": "animal models of AD, PD and HD", "conditions": "cited from earlier work"}, "AC/PKA pathway": {"system": "AC/PKA pathway", "conditions": "cited from earlier work"}, "PAC1 receptor": {"system": "PAC1 receptor", "conditions": "cited from earlier work"}, "[10]": {"system": "cAMP (EPAC biosensor), SBMA MN-1 cells", "assay": "BRET cAMP biosensor assay in MN-1 cells", "assay_type": "cell-based, mouse", "conditions": "SBMA MN-1 cells (AR65Q); different concentrations of PACAP, 20 min; n = 4", "how_it_was_run": "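MN-1 cells were transfected with an EPAC cAMP BRET biosensor (Renilla luciferase N-terminal, YFP C-terminal) 24 h after seeding. After another 24 h they were replated at 80,000 cells/well in phenol red–free MEM with 2% FBS, 10 mM Hepes and 2 mM glutamine, with or without 10 nM DHT for 24 h. Wells were read in PBS (Ca/Mg, 0.003% ascorbic acid) with 5 μM coelenterazine h for about 20 min after agonist; cAMP binding lowers the signal.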"}, "[11]": {"conditions": "cited from earlier work"}, "cAMP": {"system": "cAMP", "assay": "cAMP levels in vivo", "set-up": "species or system mouse", "conditions": "fig. S21; intranasal"}, "SBMA MN-1 cells [12]": {"system": "SBMA MN-1 cells", "assay": "Trypan blue assay in MN-1 cells", "assay_type": "cell-based, mouse", "conditions": "MN-1 cells expressing AR100Q, 100 nM PACAP, 96 hours, n = 8", "how_it_was_run": "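MN-1 cells stably expressing AR100Q were grown in DMEM with 10% FBS, 2 mM L-glutamine and gentamicin 0.05 mg/ml at 37°C, 5% CO2. Cells were given DHT plus vehicle or 100 nM PACAP for 96 hours.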"}, "[13]": {"conditions": "cited from earlier work", "remark": "listed apart in the source"}}, "note": "Residues, ends and D or L forms follow the SMILES beside them. No end group written: not given here. *: point of attachment. Cbz = O=C(OCc1ccccc1)*", "data": [{"molecule": "C[C@]12CCC(=O)C[C@@H]1CC[C@@H]1[C@@H]2CC[C@]2(C)[C@@H](O)CC[C@@H]12", "note": "[DHT, dihydrotestosterone]", "values": [{"measurement": "accumulation of the upper AR isoform, increase", "setting": "AR55Q (polyQ-AR) [1]", "value": "about 1.2 fold"}, {"measurement": "AR stabilization", "setting": "AR", "value": "stabilizes"}]}, {"molecule": "CC(C)C[C@@H](C=O)NC(=O)[C@H](CC(C)C)NC(=O)[C@H](CC(C)C)NC(=O)OCc1ccccc1", "note": "[MG132] (Cbz-Leu-Leu-Leu-aldehyde)", "values": [{"measurement": "effect of PKA and OA on polyQ-AR", "setting": "AR55Q (polyQ-AR) [2]; HEK293T AR55Q, 10 μM MG132 (5 hours), n = 3", "value": "abolished"}]}, {"molecule": "C=C1[C@@H](O)[C@@H]2O[C@]3(CC[C@H](/C=C/[C@@H](C)[C@@H]4CC(C)=C[C@@]5(O[C@H](C[C@@](C)(O)C(=O)O)CC[C@H]5O)O4)O3)CC[C@H]2O[C@@H]1[C@@H](O)C[C@H](C)[C@H]1O[C@@]2(CCCCO2)CC[C@H]1C", "note": "[Okadaic acid]", "values": [{"measurement": "accumulation of the upper AR isoform (p21Cip1 experiments)", "setting": "AR55Q (polyQ-AR) [1]; n = 3", "value": "decreased accumulation"}, {"measurement": "binding of CDK2 to p21Cip1", "setting": "CDK2/p21^Cip1", "value": "increased the binding"}, {"measurement": "expression of p21Cip1", "setting": "p21^Cip1", "value": "induced the expression"}]}, {"molecule": "CC[C@H](CO)Nc1nc(NCc2ccccc2)c2ncn(C(C)C)c2n1", "note": "[Roscovitine, roscovitine]", "values": [{"measurement": "accumulation of the upper isoform of polyQ-AR, phosphatase/kinase inhibitors", "setting": "AR55Q (polyQ-AR) [1]; HEK293T expressing AR55Q, fig. S5, S6", "value": "specifically decreased the accumulation"}]}, {"molecule": "C=C[C@@]1(C)CC(=O)[C@]2(O)[C@@]3(C)[C@@H](O)CCC(C)(C)[C@@H]3[C@H](O)[C@H](OC(C)=O)[C@@]2(C)O1", "note": "[forskolin]", "values": [{"measurement": "polyQ-AR aggregation, HEK293T cells", "setting": "polyQ-AR [3]", "value": "reduced"}, {"measurement": "amount of polyQ-AR phosphorylated at Ser96", "setting": "[4]", "value": "significantly reduced"}, {"measurement": "caspase 3 activity, forskolin", "setting": "SBMA MN-1 cells [5]; 10 μM forskolin, n = 6 to 9", "value": "significant decrease"}, {"measurement": "upper-isoform accumulation of polyQ-AR, MN-1 cells", "setting": "AR100Q (polyQ-AR) [6]", "value": "decreased"}, {"measurement": "accumulation of the upper AR isoform (p21Cip1 experiments)", "setting": "AR55Q (polyQ-AR) [1]; n = 3", "value": "decreased accumulation"}, {"measurement": "effect on upper AR isoform upon overexpression of wtCDK2", "setting": "AR55Q (polyQ-AR) [1]; 5 hours, n = 3", "value": "blocked"}, {"measurement": "accumulation of the upper isoform of polyQ-AR", "setting": "AR55Q (polyQ-AR) [1]; HEK293T expressing AR55Q, 10 nM DHT and 10 μM forskolin, 5 hours, n = 3", "value": "decreased the accumulation"}, {"measurement": "mobility of S96A and S96D phosphomutants", "setting": "AR55Q (polyQ-AR) [1]", "value": "not affected"}, {"measurement": "shift from annular to fibrillar oligomers caused by polyQ expansion", "setting": "polyQ-AR [7]", "value": "reversed"}, {"measurement": "upper-isoform accumulation of polyQ-AR, primary rat cortical neurons", "setting": "AR100Q (polyQ-AR) [8]", "value": "decreased"}, {"measurement": "polyQ-AR aggregation, PC12 cells", "setting": "AR112Q (polyQ-AR)", "value": "reduced"}, {"measurement": "binding of CDK2 to p21Cip1", "setting": "CDK2/p21^Cip1", "value": "increased the binding"}, {"measurement": "reduction of polyQ-AR accumulation", "setting": "AR55Q (polyQ-AR) [2]; HEK293T AR55Q, 10 μM forskolin, cycloheximide 10 μg/ml, n = 5", "value": 80, "unit": "%"}, {"measurement": "AR transcript levels", "setting": "AR55Q (polyQ-AR) [2]; fig. S19C", "value": "without altering"}, {"measurement": "expression of p21Cip1", "setting": "p21^Cip1", "value": "induced the expression"}]}, {"molecule": "PACAP38: main PACAP peptide in mammals (137061-48-4, Calbiochem)", "values": [{"measurement": "tolerability, intranasal administration", "setting": "healthy male subjects", "value": "well tolerated"}, {"measurement": "neuroprotective effects", "setting": "[9]", "value": "strong neuroprotective effects"}, {"measurement": "stimulation of cAMP production", "setting": "AC/PKA pathway; general statement in discussion, no reference given", "value": "stimulate cAMP production"}]}, {"molecule": "acetyl–[Ala^15, Ala^20]PACAP1–38–propylamide [Peptide 6]", "values": [{"measurement": "PAC1 receptor agonism", "setting": "PAC1 receptor", "value": "superagonist"}]}, {"molecule": "pituitary adenylyl cyclase activating polypeptide [PACAP]", "values": [{"measurement": "polyQ-AR aggregation, HEK293T cells", "setting": "polyQ-AR [3]", "value": "reduced"}, {"measurement": "dose dependence of cAMP release", "setting": "[10]", "value": "dose-dependent"}, {"measurement": "degradation in the blood", "setting": "[11]", "value": "rapidly degraded in the blood"}, {"measurement": "metabolic stability", "setting": "[11]", "value": "poor metabolic stability"}, {"measurement": "cAMP production in vivo, PACAP", "setting": "cAMP", "value": "induces cAMP production in vivo"}, {"measurement": "amount of polyQ-AR phosphorylated at Ser96", "setting": "[4]", "value": "significantly reduced"}, {"measurement": "caspase 3 activity, PACAP", "setting": "SBMA MN-1 cells [5]; 100 nM PACAP, n = 3, through activation of PKA", "value": "significantly reduced"}, {"measurement": "accumulation of the upper AR isoform (p21Cip1 experiments)", "setting": "AR55Q (polyQ-AR) [1]; n = 3", "value": "decreased accumulation"}, {"measurement": "effect on upper AR isoform upon overexpression of wtCDK2", "setting": "AR55Q (polyQ-AR) [1]; 5 hours, n = 3", "value": "blocked"}, {"measurement": "reduction of the accumulation of the upper isoform of polyQ-AR", "setting": "AR55Q (polyQ-AR) [1]; HEK293T expressing AR55Q, 10 nM DHT and 100 nM PACAP, 5 hours, n = 9", "value": 35, "unit": "%"}, {"measurement": "mobility of S96A and S96D phosphomutants", "setting": "AR55Q (polyQ-AR) [1]", "value": "not affected"}, {"measurement": "activation of AC", "setting": "AC/PKA pathway", "value": "potent activator"}, {"measurement": "polyQ-AR aggregation, PC12 cells", "setting": "AR112Q (polyQ-AR)", "value": "reduced"}, {"measurement": "binding of CDK2 to p21Cip1", "setting": "CDK2/p21^Cip1", "value": "increased the binding"}, {"measurement": "cell death", "setting": "SBMA MN-1 cells [12]", "value": "significantly reduced"}, {"measurement": "penetration into target tissues", "setting": "[13]", "value": "scarce penetration into target tissues"}, {"measurement": "expression of p21Cip1", "setting": "p21^Cip1", "value": "induced the expression"}]}, {"molecule": "vasoactive intestinal peptide (HSDAVFTDNYTRLRKQMAVKKYLNSILN; ends and bridges not checked; UniProt P01282 125-152, looked up) [VIP]", "values": [{"measurement": "accumulation of the upper isoform of polyQ-AR, VIP", "setting": "AR55Q (polyQ-AR) [1]; fig. S3", "value": "does not modify"}, {"measurement": "activation of AC", "setting": "AC/PKA pathway", "value": "reduced ability to activate AC"}]}]}
